For test [1], the species on record is Homo sapiens. Briefly: Inhibition of P-gp-mediated Rhodamine-123 efflux in human MCF7 cells assessed as Rhodamine-123 accumulation measured after 40 mins by spectrofluorimetry. It counts as cell-based. Summed up:
(§1)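 Cells in DMEM, 96-well plates, grown to 30% confluency, then co-treated with compounds and Rhodamine 123 (1 μM in solution). Even cell distribution checked by imaging. After 40 min, cells were washed and Rhodamine 123 fluorescence read on a plate reader (ex 488 nm, em 515-575 nm). Signal with 0.5 μM tariquidar in each line set to 100%. Triplicate; mean ± SEM.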

For test [2], the species on record is Homo sapiens. Briefly: Inhibition of P-gp-mediated Rhodamine-123 efflux in human p53 -/- HCT-116 assessed as Rhodamine-123 accumulation measured after 40 mins by spectrofluorimetry. An outline of the steps: as §1
For the next test, the system named is HCT-116. As to the kind of experiment: Growth inhibition of human p53 -/- NCI-HCT-116 cells upto 10 uM incubated for 48 hrs. The following applies: dose microM <=10, time 48.0 hrs. It counts as functional, cell-based. An outline of the steps: (§2)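 Cells plated in DMEM and grown 48 h in 96-well optical-bottom plates before treatment. Compounds were added as 200X dilutions of DMSO stocks and tested up to 10 μM. After 48 h, wells were washed with PBS and monolayer confluence was scored by brightfield imaging. Untreated cells served as controls. Triplicate; mean ± SEM.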

In the next test the test system is NCI-H1299. Briefly: Growth inhibition of human p53 -/- H1299 cells upto 10 uM incubated for 48 hrs. The following applies: dose microM <=10, time 48.0 hrs.
For test [3], the species on record is Homo sapiens. As to the kind of experiment: Inhibition of P-gp-mediated Rhodamine-123 efflux in human p53 -/- H1299 cells assessed as Rhodamine-123 accumulation measured after 40 mins by spectrofluorimetry.
For the next test, the system named is MCF7. Briefly: Growth inhibition of human MCF7 upto 10 uM incubated for 48 hrs. It counts as functional, cell-based. The following applies: dose microM <=10, time 48.0 hrs. An outline of the steps:
as §2

The source made the active and inactive calls. No cut-off for these calls is given here.

For `CC(C)[C@@H](CS(=O)(=O)C(C)C)N1C(=O)[C@@](C)(CC(=O)O)C[C@H](c2cccc(Cl)c2)[C@H]1c1ccc(Cl)cc1`, the inhibition result in the test filed under Homo sapiens [1] and in the test listed under Homo sapiens [2] was “inactive” in each case. Further, the inhibition result in the test with HCT-116, in the test on NCI-H1299 and in the test listed under Homo sapiens [3] was “Active” throughout.
Regarding `COc1ccc(C2=N[C@@H](c3ccc(Cl)cc3)[C@@H](c3ccc(Cl)cc3)N2C(=O)N2CCNC(=O)C2)c(OC(C)C)c1`, in the test filed under Homo sapiens [3], the inhibition entry was “Active”.
On to `COc1cc2c(cc1OC)CN(CCc1ccc(NC(=O)c3cc(OC)c(OC)cc3NC(=O)c3cnc4ccccc4c3)cc1)CC2`, for which the inhibition entry in the test with MCF7, with HCT-116 and with NCI-H1299 was “inactive” in each case.
`O=C(NCc1ccc(F)cc1)c1ccc(/C=C2\C(=O)N(CN3CCN(Cc4cccc(Cl)c4)CC3)c3ccc(Cl)cc32)cc1`: the inhibition result in the test filed under Homo sapiens [1], in the test filed under Homo sapiens [2] and in the test filed under Homo sapiens [3] was “Active” throughout.
As to `N[C@H](C(=O)OCCCOC1(c2ccc(Cl)cc2)c2ccccc2C(=O)N1Cc1ccc(Cl)cc1)c1ccccc1` (stereo not given in full), the inhibition entry in the test listed under Homo sapiens [1], in the test filed under Homo sapiens [2] and in the test filed under Homo sapiens [3] was “Active” in each case.
